# Reference: publication PMC7854449 (Advances in Therapy, 2020)
# Columns and labels:
# [1] = cited from earlier work
# [2] = Safety and tolerability: treatment-emergent adverse events; assay type: in vivo, healthy Chinese subjects; settings: 13 weeks; for AEs leading to withdrawal, % (proportion of subjects) / AEs leading to withdrawal, E (number of events) / AEs leading to withdrawal, N (number of subjects) / AEs, % (proportion of subjects) / AEs, E (number of events) / AEs, N (number of subjects) / AEs, outcome not recovered/not resolved, % (proportion of subjects) / AEs, outcome not recovered/not resolved, E (number of events) / AEs, outcome not recovered/not resolved, N (number of subjects) / AEs, outcome recovered/resolved, % (proportion of subjects) / AEs, outcome recovered/resolved, E (number of events) / AEs, outcome recovered/resolved, N (number of subjects) / AEs, outcome recovering/resolving, % (proportion of subjects) / AEs, outcome recovering/resolving, E (number of events) / AEs, outcome recovering/resolving, N (number of subjects) / AEs, severity mild, % (proportion of subjects) / AEs, severity mild, E (number of events) / AEs, severity mild, N (number of subjects) / AEs, severity moderate, % (proportion of subjects) / AEs, severity moderate, E (number of events) / AEs, severity moderate, N (number of subjects) / AEs, severity severe, % (proportion of subjects) / AEs, severity severe, E (number of events) / AEs, severity severe, N (number of subjects) / Serious AEs, % (proportion of subjects) / Serious AEs, E (number of events) / Serious AEs, N (number of subjects): 12 subjects
# In short: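 This was a single-centre, randomised trial in 36 healthy Chinese adults, 12 per arm, double-blind within dose level, with placebo arms pooled. Test compound or matching placebo was injected s.c. in the abdomen once weekly for 13 weeks, escalating every 4 weeks to 0.5 or 1.0 mg. Treatment-emergent AEs were untoward occurrences after the first dose and before the follow-up visit, counted as subjects and events.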
# [3] = Multiple-dose pharmacokinetics of OW s.c. semaglutide, plasma, LC-MS/MS; assay type: in vivo, healthy Chinese subjects
# In short: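 Healthy Chinese adults (18–55 y, BMI 20.0–24.9 kg/m2) got s.c. abdominal injections weekly for 13 weeks, starting at 0.25 mg and escalating every 4 weeks to 0.5 or 1.0 mg. Plasma was sampled frequently after the first and last doses, plus pre-dose in weeks 4, 8 and 11, and assayed by LC–MS/MS. Values below LLOQ were imputed. Non-compartmental linear trapezoidal AUC0–168 h used actual times. Ratios came from a log-scale linear model (dose group fixed) with 95% CI. Racc,DC = (AUCSS/last dose)/(AUCSD/0.25 mg).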
smiles,measurement,setting,value
"CC[C@H](C)[C@H](NC(=O)[C@H](Cc1ccccc1)NC(=O)[C@H](CCC(=O)O)NC(=O)[C@H](CCCCNC(=O)COCCOCCNC(=O)COCCOCCNC(=O)CC[C@H](NC(=O)CCCCCCCCCCCCCCCCC(=O)O)C(=O)O)NC(=O)[C@H](C)NC(=O)[C@H](C)NC(=O)[C@H](CCC(N)=O)NC(=O)CNC(=O)[C@H](CCC(=O)O)NC(=O)[C@H](CC(C)C)NC(=O)[C@H](Cc1ccc(O)cc1)NC(=O)[C@H](CO)NC(=O)[C@H](CO)NC(=O)[C@@H](NC(=O)[C@H](CC(=O)O)NC(=O)[C@H](CO)NC(=O)[C@@H](NC(=O)[C@H](Cc1ccccc1)NC(=O)[C@@H](NC(=O)CNC(=O)[C@H](CCC(=O)O)NC(=O)C(C)(C)NC(=O)[C@@H](N)Cc1cnc[nH]1)[C@@H](C)O)[C@@H](C)O)C(C)C)C(=O)N[C@@H](C)C(=O)N[C@@H](Cc1c[nH]c2ccccc12)C(=O)N[C@@H](CC(C)C)C(=O)N[C@H](C(=O)N[C@@H](CCCNC(=N)N)C(=O)NCC(=O)N[C@@H](CCCNC(=N)N)C(=O)NCC(=O)O)C(C)C [semaglutide, Semaglutide]",half-life (t½),[1],≈ 1 week
same,"AEs leading to withdrawal, % (proportion of subjects)",[2]; OW s.c. 0.5 mg,0%
same,"AEs leading to withdrawal, E (number of events)",[2]; OW s.c. 0.5 mg,0
same,"AEs leading to withdrawal, N (number of subjects)",[2]; OW s.c. 0.5 mg,0
same,"AEs, % (proportion of subjects)",[2]; OW s.c. 0.5 mg,83%
same,"AEs, E (number of events)",[2]; OW s.c. 0.5 mg,44
same,"AEs, N (number of subjects)",[2]; OW s.c. 0.5 mg,10
same,"AEs, outcome not recovered/not resolved, % (proportion of subjects)",[2]; OW s.c. 0.5 mg,0%
same,"AEs, outcome not recovered/not resolved, E (number of events)",[2]; OW s.c. 0.5 mg,0
same,"AEs, outcome not recovered/not resolved, N (number of subjects)",[2]; OW s.c. 0.5 mg,0
same,"AEs, outcome recovered/resolved, % (proportion of subjects)",[2]; OW s.c. 0.5 mg,83%
same,"AEs, outcome recovered/resolved, E (number of events)",[2]; OW s.c. 0.5 mg,44
same,"AEs, outcome recovered/resolved, N (number of subjects)",[2]; OW s.c. 0.5 mg,10
same,"AEs, outcome recovering/resolving, % (proportion of subjects)",[2]; OW s.c. 0.5 mg,0%
same,"AEs, outcome recovering/resolving, E (number of events)",[2]; OW s.c. 0.5 mg,0
same,"AEs, outcome recovering/resolving, N (number of subjects)",[2]; OW s.c. 0.5 mg,0
same,"AEs, severity mild, % (proportion of subjects)",[2]; OW s.c. 0.5 mg,83%
same,"AEs, severity mild, E (number of events)",[2]; OW s.c. 0.5 mg,44
same,"AEs, severity mild, N (number of subjects)",[2]; OW s.c. 0.5 mg,10
same,"AEs, severity moderate, % (proportion of subjects)",[2]; OW s.c. 0.5 mg,0%
same,"AEs, severity moderate, E (number of events)",[2]; OW s.c. 0.5 mg,0
same,"AEs, severity moderate, N (number of subjects)",[2]; OW s.c. 0.5 mg,0
same,"AEs, severity severe, % (proportion of subjects)",[2]; OW s.c. 0.5 mg,0%
same,"AEs, severity severe, E (number of events)",[2]; OW s.c. 0.5 mg,0
same,"AEs, severity severe, N (number of subjects)",[2]; OW s.c. 0.5 mg,0
same,"Serious AEs, % (proportion of subjects)",[2]; OW s.c. 0.5 mg,0%
same,"Serious AEs, E (number of events)",[2]; OW s.c. 0.5 mg,0
same,"Serious AEs, N (number of subjects)",[2]; OW s.c. 0.5 mg,0
same,"AEs leading to withdrawal, % (proportion of subjects)",[2]; OW s.c. 1.0 mg,0%
same,"AEs leading to withdrawal, E (number of events)",[2]; OW s.c. 1.0 mg,0
same,"AEs leading to withdrawal, N (number of subjects)",[2]; OW s.c. 1.0 mg,0
same,"AEs, % (proportion of subjects)",[2]; OW s.c. 1.0 mg,92%
same,"AEs, E (number of events)",[2]; OW s.c. 1.0 mg,58
same,"AEs, N (number of subjects)",[2]; OW s.c. 1.0 mg,11
same,"AEs, outcome not recovered/not resolved, % (proportion of subjects)",[2]; OW s.c. 1.0 mg,0%
same,"AEs, outcome not recovered/not resolved, E (number of events)",[2]; OW s.c. 1.0 mg,0
same,"AEs, outcome not recovered/not resolved, N (number of subjects)",[2]; OW s.c. 1.0 mg,0
same,"AEs, outcome recovered/resolved, % (proportion of subjects)",[2]; OW s.c. 1.0 mg,92%
same,"AEs, outcome recovered/resolved, E (number of events)",[2]; OW s.c. 1.0 mg,57
same,"AEs, outcome recovered/resolved, N (number of subjects)",[2]; OW s.c. 1.0 mg,11
same,"AEs, outcome recovering/resolving, % (proportion of subjects)",[2]; OW s.c. 1.0 mg,8%
same,"AEs, outcome recovering/resolving, E (number of events)",[2]; OW s.c. 1.0 mg,1
same,"AEs, outcome recovering/resolving, N (number of subjects)",[2]; OW s.c. 1.0 mg,1
same,"AEs, severity mild, % (proportion of subjects)",[2]; OW s.c. 1.0 mg,92%
same,"AEs, severity mild, E (number of events)",[2]; OW s.c. 1.0 mg,57
same,"AEs, severity mild, N (number of subjects)",[2]; OW s.c. 1.0 mg,11
same,"AEs, severity moderate, % (proportion of subjects)",[2]; OW s.c. 1.0 mg,8%
same,"AEs, severity moderate, E (number of events)",[2]; OW s.c. 1.0 mg,1
same,"AEs, severity moderate, N (number of subjects)",[2]; OW s.c. 1.0 mg,1
same,"AEs, severity severe, % (proportion of subjects)",[2]; OW s.c. 1.0 mg,0%
same,"AEs, severity severe, E (number of events)",[2]; OW s.c. 1.0 mg,0
same,"AEs, severity severe, N (number of subjects)",[2]; OW s.c. 1.0 mg,0
same,"Serious AEs, % (proportion of subjects)",[2]; OW s.c. 1.0 mg,0%
same,"Serious AEs, E (number of events)",[2]; OW s.c. 1.0 mg,0
same,"Serious AEs, N (number of subjects)",[2]; OW s.c. 1.0 mg,0
same,severity of gastrointestinal adverse events,"[2]; OW s.c. 0.5 and 1.0 mg, none led to treatment discontinuation",mild
same,deaths,"[2]; whole trial, OW s.c. 0.5 and 1.0 mg",no deaths
same,"Racc,DC (dose-corrected accumulation ratio)","[3]; OW s.c. dosing, both dose groups",approximately 2
same,"treatment ratio (1.0 mg/0.5 mg) for Cmax,SS","[3]; [95% CI], dose proportionality",1.94 [1.74; 2.16]
same,"treatment ratio (1.0 mg/0.5 mg) for AUC0–168 h,SS","[3]; linear normal model on log-transformed values, [95% CI], dose proportionality",1.99 [1.78; 2.23]
